A short description of experiment [1]: nonspecific flux increase, KCNQ1-free cells – parental CHO cells, counter-screen for KCNQ1 potentiator project (AID 493006).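 On activation: fluorescence ratio of max minus min over baseline after K+ and Tl+ depolarization.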 The conditions noted are these: parental CHO-K1 cells, FluxOR thallium flux, at 10 µM; hits give high values. A digest of the protocol: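 Material: untransfected host CHO-K1 cells with FluxOR thallium dye. Timing: overnight 37 °C plating, 90 min RT dye, 20 min compound. Detection: kinetic FluxOR fluorescence, 10 s baseline, 110 s after stimulus. Read-out basis: max-minus-min fluorescence over baseline, percent of buffer-to-R-L3 span. Replicates: duplicate wells per compound, percent values averaged.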
Background: A counterscreen serves to expose hits that act by an unwanted route or on another target.

In experiment [2] the target is Potassium voltage-gated channel subfamily KQT member 1 (Homo sapiens) (UniProt P51787). In words: enhancement of KCNQ1 channel thallium flux – FluxOR thallium flux, CHO cells, duplicates, confirmation (AID 493007;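 active means potentiation averaged over duplicate wells exceeding buffer-only control mean by more than 3 SD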;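 on outcome: cells depolarized by a potassium plus thallium sulfate stimulus after compound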). The settings on record: KCNQ1 cell line, FluxOR thallium flux fluorescence, at 10 µM; hits give high values, % of reference activator effect, buffer zero. The gist of the method: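 Test system – KCNQ1-expressing CHO cell line · Incubation – FluxOR dye loading 90 min, compound exposure 20 min, room temperature · Detection – FluxOR Tl+ flux fluorescence, 10 s baseline plus 110 s recording · Controls – buffer-only wells as 0% and R-L3 activator as 100%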
Potassium voltage-gated channel subfamily KQT member 1 (Homo sapiens), sequence (P51787 whole entry, looked up): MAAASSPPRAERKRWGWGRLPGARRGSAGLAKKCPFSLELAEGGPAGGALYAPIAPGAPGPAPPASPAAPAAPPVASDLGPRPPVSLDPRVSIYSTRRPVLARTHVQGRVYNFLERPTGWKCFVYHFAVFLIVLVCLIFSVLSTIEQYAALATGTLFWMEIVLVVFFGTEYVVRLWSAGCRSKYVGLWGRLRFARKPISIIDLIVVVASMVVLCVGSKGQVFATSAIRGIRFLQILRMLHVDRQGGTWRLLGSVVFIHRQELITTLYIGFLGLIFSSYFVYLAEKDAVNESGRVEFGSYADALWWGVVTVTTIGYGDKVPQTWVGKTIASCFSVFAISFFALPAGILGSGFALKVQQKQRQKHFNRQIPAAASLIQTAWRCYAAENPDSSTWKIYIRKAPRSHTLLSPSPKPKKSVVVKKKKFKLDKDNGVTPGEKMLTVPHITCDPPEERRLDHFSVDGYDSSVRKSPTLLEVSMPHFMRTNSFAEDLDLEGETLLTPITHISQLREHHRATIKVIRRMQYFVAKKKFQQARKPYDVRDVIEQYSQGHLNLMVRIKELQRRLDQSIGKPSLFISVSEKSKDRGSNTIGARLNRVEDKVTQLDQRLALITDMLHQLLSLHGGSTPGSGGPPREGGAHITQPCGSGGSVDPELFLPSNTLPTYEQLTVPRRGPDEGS

Experiment [3] addresses Potassium voltage-gated channel subfamily KQT member 2 (Rattus norvegicus) (UniProt O88943). In words: KCNQ2 thallium flux enhancement – KCNQ2-CHO-K1 cells, selectivity assay for KCNQ1 potentiator project (AID 493009;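 active means mean duplicate potentiation above the buffer control mean plus 5 SD of buffer wells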;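 further: assay conditions were tuned for KCNQ1 rather than KCNQ2 modulators; signal is max minus min fluorescence divided by baseline after thallium stimulus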). The conditions noted are these: FluxOR thallium flux fluorescence, at 10 µM; hits give high values, scaled: buffer 0, activator control 100.
For experiment [4], the target named is Potassium voltage-gated channel subfamily KQT member 1 (Homo sapiens) (UniProt P51787). In words: KCNQ1 activators by electrophysiology – IonWorks patch clamp, KCNQ1-CHO cells, orthogonal assay for KCNQ1 potentiator project, confirmation (AID 493184;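 active means current rise at least 3 SD above the untreated control mean in each of two repeat wells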). The settings on record: automated patch clamp current, at 10 µM; hits give high values. A digest of the protocol: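 Read-out: Percent current increase versus pre-compound level | Assay system: CHO cells carrying KCNQ1 | Measured by: Automated perforated-patch electrophysiology | Medium: External bath solution at pH 7.4 | Dosing: One dose, 10 µM final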
Background: In patch-clamp work, channel activity is measured electrically.

Active and inactive are the calls of the source.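 How the source made its calls, unless noted: active means duplicate-averaged activation above buffer control mean plus 5 SD of those controls; inactive means the rest.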

Potassium voltage-gated channel subfamily KQT member 2 (Rattus norvegicus), sequence (O88943 whole entry, looked up): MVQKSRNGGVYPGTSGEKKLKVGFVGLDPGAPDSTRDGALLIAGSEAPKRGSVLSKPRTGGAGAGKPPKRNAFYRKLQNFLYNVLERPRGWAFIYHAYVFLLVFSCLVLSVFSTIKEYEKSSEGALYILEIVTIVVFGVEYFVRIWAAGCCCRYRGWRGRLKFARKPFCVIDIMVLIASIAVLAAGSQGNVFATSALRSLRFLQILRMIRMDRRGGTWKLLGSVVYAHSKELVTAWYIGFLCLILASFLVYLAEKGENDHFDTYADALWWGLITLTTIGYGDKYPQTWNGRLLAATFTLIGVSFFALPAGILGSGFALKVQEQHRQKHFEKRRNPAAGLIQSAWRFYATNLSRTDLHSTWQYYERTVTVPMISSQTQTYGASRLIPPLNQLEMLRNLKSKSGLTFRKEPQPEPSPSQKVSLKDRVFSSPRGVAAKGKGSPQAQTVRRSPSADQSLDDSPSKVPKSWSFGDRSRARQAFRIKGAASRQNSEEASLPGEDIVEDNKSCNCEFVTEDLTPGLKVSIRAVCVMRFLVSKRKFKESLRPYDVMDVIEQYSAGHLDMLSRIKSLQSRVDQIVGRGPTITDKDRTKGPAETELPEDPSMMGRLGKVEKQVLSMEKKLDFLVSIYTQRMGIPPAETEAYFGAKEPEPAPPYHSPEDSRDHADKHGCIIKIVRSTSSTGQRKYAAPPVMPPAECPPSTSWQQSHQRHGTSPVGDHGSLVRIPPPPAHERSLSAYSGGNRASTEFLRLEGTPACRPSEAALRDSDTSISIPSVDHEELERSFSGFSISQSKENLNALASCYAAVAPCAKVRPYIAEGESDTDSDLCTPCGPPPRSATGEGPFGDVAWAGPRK

`C=CCN(c1ccccc1)S(=O)(=O)c1cccc(C(=O)Nc2cccc(C)n2)c1`: the activation in experiment [1] was 290% (active). Also, the potentiation in experiment [2] is 224% (active); in experiment [3], 358% (active). Further, the result in experiment [4] was inactive.
As to `CC1CN(S(=O)(=O)c2ccc(Cl)c(C(F)(F)F)c2)CC(C)O1` (configuration not stated), the outcome in experiment [1], in experiment [2], in experiment [3] and in experiment [4] was inactive.
Take `Cn1c(SCc2ccc(C#N)cc2Cl)nc2ccccc21`: the outcome in experiment [1], in experiment [2], in experiment [3] and in experiment [4] was inactive.
Turning to `O=c1c2cc(Cl)ccc2nc(-c2ccc([N+](=O)[O-])cc2)n1O`, the activation in experiment [1] was 445% (active). For the same compound, the potentiation was 193% (active) in experiment [2] and 456% (active) in experiment [3]. Further, the result in experiment [4] was inactive.
On to `CCOC(=O)C1(CCCc2ccccc2)CCN(Cc2cnc(C)s2)CC1`, for which the outcome in experiment [1], in experiment [2], in experiment [3] and in experiment [4] was inactive.
Turning to `Cc1csc(=O)n1CCC(=O)OCC(=O)NCc1ccc(F)cc1`, the result in experiment [1], in experiment [2] and in experiment [4] was inactive. In experiment [3], the potentiation is 186% (active).
Consider `CCOc1ccc(-c2c(=O)n(O)c3ccccc3[n+]2[O-])cc1`, for which the activation in experiment [1] was 224% (active). Besides, the potentiation in experiment [2] was 59.5% (active); in experiment [3], 254% (active). The outcome in experiment [4] was inactive.
On to `CC(C)CSC1=NSC2=NC(=O)/C(=C\c3cccs3)C(=N)N12`, for which the result in experiment [1], in experiment [2], in experiment [3] and in experiment [4] was inactive.
As to `COc1ccc(C)cc1NC(=O)C(=O)NNC(=O)COc1ccc(Cl)cc1`, in experiment [1], the activation was 166% (active). Besides, the potentiation is 195% (active) in experiment [2] and 258% (active) in experiment [3]. For the same compound, the result in experiment [4] was inactive.
`CCCCc1nc2sc3c(SCCN(C)C)ncnc3c2c2c1CCC2`: in experiment [1], the activation is 207% (active). For the same compound, the potentiation in experiment [2] was 122% (active); in experiment [3], 183% (active). The result in experiment [4] was inactive.
With `C/C(=N\NS(=O)(=O)c1ccc(Br)cc1)c1cccs1`, the outcome in experiment [1], in experiment [2], in experiment [3] and in experiment [4] was inactive.
In the case of `Cc1ccccc1OCc1nnc(SCCN2CCCC2)n1-c1ccccc1`, the result in experiment [1], in experiment [2], in experiment [3] and in experiment [4] was inactive.
With `CCC1(c2ccc(Cl)cc2)NC(=S)N(c2ccccc2)N1` (configuration not stated), in experiment [1], the activation was 405% (active). In addition, the potentiation was 150% (active) in experiment [2] and 375% (active) in experiment [3]. Moreover, the result in experiment [4] was inactive.
Taken in the same sequence, the figures for `Oc1c(CN2CCN(c3ccccn3)CC2)cc(Cl)c2cccnc12` were 148% (active), 35% (active), 172% (active) and “inactive”.
With `CC(c1ccccc1C(O)(c1ccccc1)c1ccccc1)N(C)C` (configuration not stated), the outcome in experiment [1], in experiment [2], in experiment [3] and in experiment [4] was inactive.
For `COc1ccc(CC(=O)c2ccccc2C(=O)O)cc1`, the outcome in experiment [1], in experiment [2], in experiment [3] and in experiment [4] was inactive.
Regarding `COCCn1c(=S)[nH]c2sc3c(c2c1=O)CCCC3`, the activation in experiment [1] was 325% (active). Besides, the potentiation in experiment [2] is 106% (active); in experiment [3] it was 312% (active). For the same compound, the result in experiment [4] was inactive.
For `CCn1c(=S)[nH]c2scc(-c3cccs3)c2c1=O`, the activation in experiment [1] is 548% (active). Further, the potentiation in experiment [2] was 246% (active); in experiment [3] it was 528% (active). In experiment [4], the outcome was inactive.
For `S=c1nc(Cc2ccc(Cl)cc2)[nH]c2ccccc12`, in that order: 372% (active), 148% (active), 350% (active) and “inactive”.
As for `Cc1cc(C(=O)CSc2nnc(N)s2)c(C)n1C1CC1`, the result in experiment [1], in experiment [2], in experiment [3] and in experiment [4] was inactive.
As for `Cc1cc(-c2csc3nc[nH]c(=S)c23)cc(C)c1C`, in experiment [1], the activation is 286% (active). In addition, the potentiation in experiment [2] was 255% (active); in experiment [3], 408% (active). Moreover, in experiment [4], the result was inactive.
Taken in the same sequence, the figures for `COc1ccc(-c2csc(NC(=S)NC(=O)c3ccco3)n2)cc1` were 264% (active), 80.5% (active), 216% (active) and “inactive”.
As for `CCc1cc2c(=O)[nH]c(-c3ccccn3)nc2s1`, the outcome in experiment [1] and in experiment [4] was inactive. Also, the values for the potentiation in experiment [2] and in experiment [3] were 26% (active) and 226% (active), respectively.
On to `COc1ccc(OC)c(S(=O)(=O)Nc2ccc3c(c2)N(C(C)=O)CCC3)c1`, for which the result in experiment [1], in experiment [2], in experiment [3] and in experiment [4] was inactive.
`O=Cc1cc2ccccc2nc1SCCCF`: the result in experiment [1], in experiment [2], in experiment [3] and in experiment [4] was inactive.
Consider `O=C(Oc1c(-c2ccco2)oc2ccccc2c1=O)c1cccnc1`, for which the outcome in experiment [1] and in experiment [4] was inactive. Moreover, the potentiation in experiment [2] was 39.5% (active); in experiment [3], 187% (active).
For `O=c1cc(-c2ccccc2)nc2c(-c3ccccc3)c(C(F)(F)F)[nH]n12`, the activation in experiment [1] was 626% (active). Further, the potentiation is 282% (active) in experiment [2] and 591% (active) in experiment [3]. Moreover, the result in experiment [4] was inactive.
Taken in the same sequence, the figures for `O=C(NC(=S)Nc1cccc(C(F)(F)F)c1)c1csnn1` were 595% (active), 308% (active), 618% (active) and “inactive”.

(Values after PubChem BioAssay.)
